Peptide text beside a SMILES is read from it. * marks the point of attachment. Doxorubicin(3'-N) = COc1cccc2c1C(=O)c1c(O)c3c(c(O)c1C2=O)C[C@@](O)(C(=O)CO)C[C@@H]3O[C@H]1C[C@H](N*)[C@H](O)[C@H](C)O1; Phosphonoacetyl = O=C(CP(=O)(O)O)*
Assays:
[1] = Tissue distribution and pharmacokinetics in E0771 tumor-bearing mice; type: in vivo, mouse; conditions: for t 1/2α / C max / AUC / Cmax / t max / t 1/2β: label = analyte
patients = conditions: cited from earlier work
E0771 cells = assay: In vitro 2D cytotoxicity; type: cell-based; conditions: Mus musculus, E0771, 72 h
LS 174T cells = assay: In vitro 2D cytotoxicity; type: cell-based; conditions: Homo sapiens, LS174T, 72 h
MDA-MB-468 cells = assay: In vitro 2D cytotoxicity; type: cell-based; conditions: Homo sapiens, MDA-MB-468, 72 h
Acute toxicity = type: in vivo, mouse; conditions: mouse, in vivo
[2] = test system: human myeloid progenitors; assay: In vitro hematotoxicity, colony growth; type: cell-based
Method in brief: (§1)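 Human erythroid and myeloid progenitors grown in MethoCult GF H84434 with continuous exposure to the test compound for 14 days. Progenitor proliferation was scored as colony growth and dose–response curves were fitted to give IC50.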

[3] = test system: human erythroid progenitors; assay: In vitro hematotoxicity, colony growth; type: cell-based
Method in brief: as §1

[4] = test system: C57BL6 mice (bone marrow repopulation); assay: In vivo hematotoxicity, bone marrow transplantation from treated donors; set-up: species or system mouse; conditions: for survival of mice receiving BM from treated donors: day 41 post-transplantation, donors 58 mg/kg/week Dox or 1,026 mg/kg/week PhAc-ALGP-Dox
Method in brief: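 Donor C57BL6 mice received the test compound (1,026 mg/kg/week) or doxorubicin (58 mg/kg/week) by intraperitoneal osmotic minipump for 7 days. Blood and bone marrow were collected 2 days later. Blood counts used a haematology analyser, and subpopulations were analysed by FACS (CTL = CD3+ CD8a+; B = CD45R+; CD4+; NK1.1+), n = 8. Bone marrow cells (1 × 10^7) were injected IV into 9.5 Gy-irradiated recipients, which were followed 41 days.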

[5] = test system: human iPSCs-derived cardiomyocytes; assay: Impedance-based cardiotoxicity; type: cell-based
H9C2 rat cardiomyocytes = assay: In vitro cardiotoxicity; type: cell-based; conditions: for cytotoxicity in differentiated cardiomyocytes: differentiated H9C2; for cytotoxicity in mitotic cells: mitotic H9C2, 16 hrs treatment, viability 72 hrs later
recombinant human CD10 = recombinant human CD10 (Homo sapiens, UniProt P08473); assay: Peptidase cleavage assay; type: biochemical; conditions: after exposure to CD10, at 16 hours
Sequence of recombinant human CD10 (P08473 whole entry): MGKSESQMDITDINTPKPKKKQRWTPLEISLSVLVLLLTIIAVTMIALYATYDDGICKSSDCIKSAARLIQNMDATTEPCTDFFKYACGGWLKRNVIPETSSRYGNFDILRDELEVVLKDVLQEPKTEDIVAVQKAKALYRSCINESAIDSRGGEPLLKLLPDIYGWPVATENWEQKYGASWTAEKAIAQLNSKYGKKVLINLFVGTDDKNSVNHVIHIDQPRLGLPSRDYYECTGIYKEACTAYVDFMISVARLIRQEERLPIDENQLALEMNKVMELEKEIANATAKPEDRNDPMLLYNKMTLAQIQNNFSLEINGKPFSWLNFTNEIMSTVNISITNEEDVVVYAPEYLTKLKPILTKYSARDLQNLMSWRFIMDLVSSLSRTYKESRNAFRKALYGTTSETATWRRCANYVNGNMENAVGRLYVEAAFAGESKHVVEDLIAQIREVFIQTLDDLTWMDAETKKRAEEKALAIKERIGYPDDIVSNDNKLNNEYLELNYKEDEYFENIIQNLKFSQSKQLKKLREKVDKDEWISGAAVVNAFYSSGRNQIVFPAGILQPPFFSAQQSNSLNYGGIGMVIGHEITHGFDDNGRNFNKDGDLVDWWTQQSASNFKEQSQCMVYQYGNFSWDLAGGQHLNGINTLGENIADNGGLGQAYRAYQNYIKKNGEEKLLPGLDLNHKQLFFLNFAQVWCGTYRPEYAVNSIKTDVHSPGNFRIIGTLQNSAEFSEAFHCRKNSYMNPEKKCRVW
Method in brief: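 Test compound (2 μM) in 150 mM NaCl, 50 mM Tris, 1% BSA, pH 7.5, at 37°C. Reaction started with recombinant human enzyme at equi-active levels (CD10 0.08, NLN 0.8, THOP1 0.1 μg/mL).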

[6] = Plasma pharmacokinetics after IV administration in healthy mice; type: in vivo, mouse
Method in brief: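 Healthy mice (n = 5 per group) received a single IV dose of test compound at 849.5 mg/kg. A second set received equimolar doses: test compound 23.6 mg/kg versus doxorubicin 13.3 mg/kg. Plasma levels of prodrug, peptide-doxorubicin intermediates and free doxorubicin were followed over time and t1/2 was determined.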

[7] = Tissue imaging by MALDI-FTICR MSI in E0771 tumor-bearing mice; type: in vivo, mouse; conditions: 849.5 mg/kg IV
Method in brief: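 Female C57BL6 mice carried orthotopic E0771 tumors (1 × 10^6 cells in PBS injected into the mammary fat pad). Test compound was given IV at 849.5 mg/kg (reference doxorubicin 23 mg/kg). Whole-body and tumor sections were taken at 15 min, 24 h and 48 h and imaged by MALDI-FTICR MSI for free doxorubicin and metabolites, with H&E overlay.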

mice = assay: Acute toxicity; type: in vivo, mouse; conditions: from LD50
[8] = MTD determination, weekly dosing; type: in vivo, mouse; conditions: mouse, in vivo
Method in brief: (§2)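 Female nu/nu NMRI mice, 6–8 weeks old, carried subcutaneous MDA-MB-468 xenografts (5 × 10^6 cells in PBS:Matrigel 1:1, right posterior flank). Healthy mice served alongside. Test compound was given weekly at 103, 206 or 309 mg/kg. Body weight, survival and tumor volume were monitored periodically during and after treatment, n = 5, mean ± SD.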

[9] = test system: MDA-MB-468 tumor bearing mice; assay: MTD determination, weekly dosing; type: in vivo, mouse
Method in brief: as §2

[10] = heart, IV Doxorubicin 92 μmol/kg
[11] = kidney, IV Doxorubicin 92 μmol/kg
[12] = liver, IV Doxorubicin 92 μmol/kg
[13] = plasma, IV Doxorubicin 92 μmol/kg
[14] = heart, IV PhAc-ALGP-Dox 92 μmol/kg
[15] = kidney, IV PhAc-ALGP-Dox 92 μmol/kg
[16] = liver, IV PhAc-ALGP-Dox 92 μmol/kg
[17] = plasma, IV PhAc-ALGP-Dox 92 μmol/kg
[18] = tumor, IV Doxorubicin 92 μmol/kg
[19] = tumor, IV PhAc-ALGP-Dox 92 μmol/kg

COc1cccc2c1C(=O)c1c(O)c3c(c(O)c1C2=O)C[C@@](O)(C(=O)CO)C[C@@H]3O[C@H]1C[C@H](NC(=O)[C@H](CC(C)C)NC(=O)[C@H](C)NC(=O)[C@H](CC(C)C)NC(=O)CCNC(=O)CCC(=O)O)[C@H](O)[C@H](C)O1 [DTS-201, reference compound]
t 1/2α ([1]; heart, IV DTS-201 92 μmol/kg): 0.2 | t 1/2α ([1]; kidney, IV DTS-201 92 μmol/kg): 0.4 | t 1/2α ([1]; liver, IV DTS-201 92 μmol/kg): 0.6 | t 1/2α ([1]; plasma, IV DTS-201 92 μmol/kg): 0.25 | t 1/2α ([1]; tumor, IV DTS-201 92 μmol/kg): 0.4 | tolerated dose relative to the standard dose of Dox (patients): 3.75 fold | well tolerated dose in patients (patients; clinical trial): up to 400 mg/m^2

COc1cccc2c1C(=O)c1c(O)c3c(c(O)c1C2=O)C[C@@](O)(C(=O)CO)C[C@@H]3O[C@H]1C[C@H](N)[C@H](O)[C@H](C)O1 [Dox, Doxorubicin, reference compound]
IC50 (E0771 cells): 20 nM | IC50 (LS 174T cells): 20 nM | IC50 (MDA-MB-468 cells): 110 nM | t 1/2α [1, 10]: 5.6 | t 1/2α [1, 11]: 2.7 | t 1/2α [1, 12]: 2.1 | concentration at 72 hours ([1]; mouse, tumor, intravenous, 53.4 mg/kg): 7300 nM | t 1/2α [1, 13]: 0.2 | LD50 (Acute toxicity): 17 mg/kg | IC50 [2]: 10 nM | IC50 [3]: 20 nM | survival of mice receiving BM from treated donors [4]: 30% | cardiotoxicity (cellular impedance) ([5]; by 72 hours): 100% | cytotoxicity in differentiated cardiomyocytes (H9C2 rat cardiomyocytes): nanomolar potency | cytotoxicity in mitotic cells (H9C2 rat cardiomyocytes): nanomolar potency

COc1cccc2c1C(=O)c1c(O)c3c(c(O)c1C2=O)C[C@@](O)([C@@H](O)CO)C[C@@H]3O[C@H]1C[C@H](N)[C@H](O)[C@H](C)O1 [DoxOL, Doxorubicinol]
C max ([1]; heart, IV DTS-201 92 μmol/kg): <LoQ | AUC [1, 10]: 54 | Cmax [1, 10]: 860 nM | t 1/2α [1, 10]: 47 | t max [1, 10]: 240 | C max [1, 14]: <LoQ | AUC ([1]; kidney, IV DTS-201 92 μmol/kg): 49.7 | Cmax ([1]; kidney, IV DTS-201 92 μmol/kg): 1480 nM | t 1/2β ([1]; kidney, IV DTS-201 92 μmol/kg): 27.1 | t max ([1]; kidney, IV DTS-201 92 μmol/kg): 240 | AUC [1, 11]: 168 | Cmax [1, 11]: 6800 nM | t 1/2α [1, 11]: 2.5 | t 1/2β [1, 11]: 49 | t max [1, 11]: 30 | AUC [1, 15]: 20.8 | Cmax [1, 15]: 1960 nM | t 1/2α [1, 15]: 1 | t 1/2β [1, 15]: 19.7 | t max [1, 15]: 30 | AUC ([1]; liver, IV DTS-201 92 μmol/kg): 30.8 | Cmax ([1]; liver, IV DTS-201 92 μmol/kg): 670 nM | t 1/2β ([1]; liver, IV DTS-201 92 μmol/kg): 33.4 | t max ([1]; liver, IV DTS-201 92 μmol/kg): 120 | AUC [1, 12]: 104 | Cmax [1, 12]: 6000 nM | t 1/2α [1, 12]: 2.2 | t 1/2β [1, 12]: 33.3 | AUC [1, 16]: 10.6 | Cmax [1, 16]: 440 nM | t 1/2β [1, 16]: 21.7 | t max [1, 16]: 240 | C max ([1]; plasma, IV DTS-201 92 μmol/kg): <LoQ | C max [1, 13]: <LoQ | C max [1, 17]: <LoQ | C max ([1]; tumor, IV DTS-201 92 μmol/kg): <LoQ | AUC [1, 18]: 8 | Cmax [1, 18]: 120 nM | t max [1, 18]: 2,880 | C max [1, 19]: <LoQ

COc1cccc2c1C(=O)c1c(O)c3c(c(O)c1C2=O)C[C@@](O)(C(=O)CO)C[C@@H]3O[C@H]1C[C@H](NC(=O)[C@@H]2CCCN2C(=O)CN)[C@H](O)[C@H](C)O1 [GP-Dox]
t 1/2α [1, 14]: 0.3 | t 1/2α [1, 15]: 0.2 | t 1/2α [1, 16]: 1.4 | t 1/2α [1, 17]: 0.2 | t 1/2α [1, 19]: 0.5

COc1cccc2c1C(=O)c1c(O)c3c(c(O)c1C2=O)C[C@@](O)(C(=O)CO)C[C@@H]3O[C@H]1C[C@H](NC(=O)[C@@H]2CCCN2C(=O)CNC(=O)[C@@H](N)CC(C)C)[C@H](O)[C@H](C)O1 [LGP-Dox]
amount of LGP-Dox detected from PhAc-ALGP-Dox (recombinant human CD10): 2.65% | t 1/2α [1, 15]: 0.1 | t 1/2α [1, 17]: 0.15

COc1cccc2c1C(=O)c1c(O)c3c(c(O)c1C2=O)C[C@@](O)(C(=O)CO)C[C@@H]3O[C@H]1C[C@H](NC(=O)[C@@H]2CCCN2C(=O)CNC(=O)[C@H](CC(C)C)NC(=O)[C@H](C)NC(=O)CP(=O)(O)O)[C@H](O)[C@H](C)O1 [PhAc-ALGP-Dox] (Phosphonoacetyl-ALGP-{Doxorubicin(3'-N)})
increase of exposure to free Dox compared with administration of Dox (13.3 mg/kg) ([6]; 849.5 mg/kg PhAc-ALGP-Dox, molar concentration 36-fold higher): 1.9 fold | free Dox lower than after Dox ([6]; equimolar doses, PhAc-ALGP-Dox 23.6 mg/kg vs Dox 13.3 mg/kg): 19 fold | half-life ([6]; mouse, in vivo, iv, 849.5 mg/kg): 6.5 to 8.5 min | t 1/2α [1, 14]: 0.17 | greater retention of Dox in the tumor microenvironment compared with the parental drug ([1]; in vivo): 5 fold | t 1/2α [1, 15]: 0.1 | t 1/2α [1, 16]: 0.7 | t 1/2α [1, 17]: 0.21 | free Dox exposure lower than after equimolar dosage of Dox ([1]; plasma, PhAc-ALGP-Dox 94.4 mg/kg vs Dox 53.4 mg/kg): 15 fold | t 1/2α [1, 19]: 0.3 | intratumoral free Dox concentration lower than after equimolar Dox ([1]; tumor, PhAc-ALGP-Dox 94.4 mg/kg vs Dox 53.4 mg/kg): 2.8 fold | time for which presence of free Dox in tumor remained stable [7]: ≥ 48 h | LD50 (Acute toxicity): 780 mg/kg | times more payload that can be administered than Dox (mice): 27 times | reduction of circulating cytotoxic T lymphocytes (CTL) in donor mice ([4]; 1,026 mg/kg/week via osmotic minipumps, 7 days): 15% | survival of mice receiving BM from treated donors [4]: 80% | concentrations at which alterations were induced ([5]; cellular impedance, up to 72 h): > 5000 nM | cytotoxicity in differentiated cardiomyocytes (H9C2 rat cardiomyocytes): essentially resilient | cytotoxicity in mitotic cells (H9C2 rat cardiomyocytes): considerably less affected | MTD at 672 h [8]: 154 mg/kg | highest tolerated dose as Dox equivalent ([9]; every weeks × 4): 87 mg/kg Dox equivalent | higher tolerability compared with the parental drug ([9]; in vivo): 10 fold | body weight loss ([9]; tumor bearing mice, four cycles of 206 mg/kg weekly, mild but reversible): 15%

From publication PMC9377749 (Molecular Cancer Therapeutics, 2022)
